# Compound activity from PubChem.
# Sampled rows, rich in hits. Any-hit rate of the full collection: about 2.6%.
# Rad51 HR inh = human RAD51 strand exchange inhibitors, primary screen, biochemical, fluorescence. DNA repair protein RAD51 homolog 1 (Homo sapiens), Q06609. hRad51 DNA strand exchange, fluorescence dequenching. inhibition, % at 10 µM. actives 0.085% (n = 200,000);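 active = inhibition above 40% at the single screening dose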;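 also: 0% = DMSO control wells and 100% = blanks with heterologous ssDNA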
# Target sequence (Q06609 whole entry, looked up): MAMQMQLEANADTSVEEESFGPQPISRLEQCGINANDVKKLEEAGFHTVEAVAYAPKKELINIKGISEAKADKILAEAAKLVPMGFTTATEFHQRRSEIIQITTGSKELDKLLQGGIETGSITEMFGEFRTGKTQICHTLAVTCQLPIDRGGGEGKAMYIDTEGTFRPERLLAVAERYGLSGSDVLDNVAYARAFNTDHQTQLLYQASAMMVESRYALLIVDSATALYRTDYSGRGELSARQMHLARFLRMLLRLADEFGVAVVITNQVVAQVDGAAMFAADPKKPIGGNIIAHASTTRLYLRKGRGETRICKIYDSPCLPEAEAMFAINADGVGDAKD
#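 Test system: preformed human Rad51 ssDNA filaments; also added: Donor/quencher-labelled 47-bp dsDNA substrate; doses: 10 µM final, single point; times: 37 °C 15-min filament assembly, 30-min compound preincubation, 15-min exchange; detection: FRET fluorescence dequenching, excitation 485 nm, emission 520 nm; read-out basis: Fluorescence-based percent inhibition, control- and blank-normalised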
# CHT inh = inhibitors of human choline transporter CHT; High affinity choline transporter 1 (Homo sapiens), Q9GZV3; CHT-expressing cells, membrane potential dye, choline response; hits give low values; B-score at 10 µM; actives 0.86% (n = 310,000); AID 488975, 2010;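 active = B-score over 3 SD under the library average, and starting fluorescence ratio not unusually high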;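 also: choline stimulus applied at its EC90 after an EC20 pre-addition; B-score computed on integrated fluorescence ratio after choline addition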
# CHT allo act = CHT positive allosteric modulators, primary screen, cell-based, membrane potential dye, choline EC20; AID 488977, 2010; High affinity choline transporter 1 (Homo sapiens), Q9GZV3; B-score at 10 µM; CHT-expressing cells; hits give high values; LV-AA mutant CHT in HEK293 cells; actives 0.49% (n = 310,000);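 active = initial fluorescence not abnormally high and integrated response B-score, plate-corrected, over 3 SD above library mean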
# Cl transport mod = KCC2 cotransporter modulators, thallium flux, primary screen, cell-based, HEK293 KCC2, FluoZin-2 fluorescence, MLSMR | KCC2 cells, thallium flux FluoZin-2 fluorescence | actives 2.2% (n = 190,000) | Solute carrier family 12 member 5 (Homo sapiens), Q9H2X9 | AID 1456, 2008 | B-score of Tl+ flux slope (higher = more flux/activation; lower = inhibition) at 10 µM;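 active = thallium flux slope and its plate-corrected score both differing from the plate sample mean at a set confidence after two filtering rounds, in either direction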;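 also: slope of fluorescence scaled to starting intensity during 10 to 20 s after thallium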
# KCC2 sec1 = KCC2 modulators in sodium-free buffer, confirmation, cell-based, HEK293 KCC2, thallium flux, secondary assay; actives 15% (n = 3,700); normalised thallium flux (F/F0 slope) at 10 µM; AID 1713, 2009; shares compounds with Cl transport mod; FluoZin2 fluorescence; hits give high values;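 active = thallium flux slope above the same plate's solvent-only control mean plus 3 SD; inconclusive = the two replicate wells disagree; inactive = no significant difference from solvent-only control wells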
# KCC2 bumet counter = thallium flux persisting under bumetanide in KCC2 cells, confirmation, counter-screen for KCC2 modulator project, cell-based, HEK293 KCC2, FluoZin2, secondary assay 3; shares compounds with Cl transport mod; HEK293-KCC2 + bumetanide/ouabain; hits give high values; normalized thallium flux at 10 µM; actives 49% (n = 3,700);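 active = thallium entry rate above the same plate's blocked-transporter control wells by more than 3 SD; inconclusive = the two repeat wells disagree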;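 also: raw slope of fluorescence over initial fluorescence between 10 and 20 s after thallium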
# KCC2 secondary2 = KCC2 modulators without ouabain present, confirmation, cell-based, HEK293 KCC2, thallium flux, FluoZin2, secondary assay 2 | actives 23% (n = 3,700) | shares compounds with Cl transport mod | normalized thallium flux at 10 µM | thallium flux FluoZin2 fluorescence; actives lie on both sides; F/F0 rise rate, 10–20 s post-thallium;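 active = thallium flux slope more than 3 SD above or below the plate's solvent-only control mean, mostly below; inconclusive = the two repeat wells disagreed; inactive = no significant shift from solvent-only controls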;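 also: raw slope with 0.1% DMSO as baseline and bumetanide as block control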
# HEK293 Tl flux = thallium flux modulation in parental HEK cells, confirmation, counter-screen for KCC2 modulator project, cell-based, counterscreen 1 | actives 46% (n = 3,700) | HEK293 parental cells, thallium flux FluoZin2, ouabain; baseline-ratio fluorescence slope, 10–20 s after thallium | AID 1716, 2009 | thallium flux rate (normalised fluorescence) at 10 µM | shares compounds with Cl transport mod;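 active = thallium flux rate significantly above the same plate's solvent-only control wells, beyond their mean plus 3 SD; inconclusive = the two replicate wells gave conflicting results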
# KCC2 ouabain = KCC2 inhibitors and activators, ouabain retest, confirmation, HEK-KCC2 cells; shares compounds with Cl transport mod; actives 48% (n = 3,700); raw Tl+ flux slope (below DMSO = inhibition, above = activation) at 10 µM; AID 1717, 2009; HEK293-KCC2, thallium flux FluoZin2 fluorescence; bidirectional: low = inhibitor, high = activator;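 active = thallium flux slope beyond 3 SD from same-plate DMSO control mean in most replicates, usually higher, sometimes lower; inconclusive = repeat tests gave conflicting results; inactive = no significant difference from controls in most replicates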;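 also: slope of initial-normalized fluorescence between seconds 10 and 20 after thallium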
# HEK counter2 = native HEK Tl+ uptake effects, second counter-screen – HEK cells, counterscreen 2, counter-screen for KCC2 modulator project, confirmation | shares compounds with Cl transport mod | HEK293 parental, thallium flux FluoZin-2 fluorescence slope | thallium flux slope at 10 µM | actives 33% (n = 3,700) | AID 1718, 2009;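 active = thallium flux slope above the same plate's solvent-control mean plus 3 SD in both duplicate wells; inconclusive = duplicate wells that disagreed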;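 also: run without ouabain in cells lacking the KCC2 cotransporter; slope of fluorescence scaled to its starting value between 10 and 20 s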
# * = called active by the depositor; i = inactive; u = inconclusive; x = not tested or not shown.
SMILES,Rad51 HR inh,CHT inh,CHT allo act,Cl transport mod,KCC2 sec1,KCC2 bumet counter,KCC2 secondary2,HEK293 Tl flux,KCC2 ouabain,HEK counter2
COc1ccccc1NC(=O)c1ccc(C)c(S(=O)(=O)N2CCCCC2)c1,x,i,i,x,x,x,x,x,x,x
COc1ccccc1S(=O)(=O)Cc1ccc(C(=O)N2CCN(c3ccc(C)cc3)C(C)C2)o1 (stereo not drawn),2,i,i,0.96,x,x,x,x,x,x
O=C1c2ccccc2-c2cccc(NS(=O)(=O)c3ccc(C(F)(F)F)cc3)c21,-23,i,i,x,u,0.076*,u,0.023*,0.039*,0.016*
C(=N\Nc1nncc2ccccc12)/c1ccccc1,0,i,i,-0.53,x,x,x,x,x,x
COc1ccc(CCNc2cc(-c3ccccc3)nc3ncnn23)cc1,x,i,i,4.7*,0.0071,0.0043,0.027,0.0068,0.017,u
Nc1ccc(Cl)c[n+]1Cc1cccc2cccnc12,0,i,i,-0.076,x,x,x,x,x,x
CC(Cc1cccs1)NC(=S)Nc1ccc(Cl)c(Cl)c1 (stereo not drawn),-3,i,i,6.7*,0.0069,0.019*,0.028,0.0084*,0.021*,u
CCCC(=O)Nc1sc2c(c1C#N)CCCCC2,4,i,i,1.6,x,x,x,x,x,x
Cc1cc(C)nc(NS(=O)(=O)c2ccc(N3C(=O)c4ccccc4C3=O)cc2)n1,-9,i,i,0.36,x,x,x,x,x,x
O=C(Nc1nc2c(s1)CCCC2)c1cccnc1,4,i,i,-0.2,x,x,x,x,x,x
COCC(O)CSc1nc(C)[nH]c1[N+](=O)[O-] (stereo not drawn),-5,i,i,-5.2*,0.016,0.0042,0.028,0.0072,0.016,0.0097
Oc1c(C=C2N=c3ccccc3=N2)sc(=S)n1-c1ccccc1,-29,i,i,0.17,x,x,x,x,x,x
CCCCCC(=O)NC(=S)Nc1ccc(Cl)cn1,-5,i,i,8.3*,0.0065,0.013*,0.035,0.016*,u,0.018*
CC(=O)OCc1c(F)c(F)c(-n2nc(C)cc2C)c(F)c1F,6,i,i,-0.55,x,x,x,x,x,x
CCN1C(=O)CC(c2ccccc2)CC1=O,x,i,i,x,x,x,x,x,x,x
O=C1C(NS(=O)(=O)c2cccs2)=C(N2CCN(c3cccc(C(F)(F)F)c3)CC2)C(=O)c2ccccc21,1,i,i,0.0042,x,x,x,x,x,x
COc1ccc(CCN(C)C(=S)NC(=O)c2ccc(F)cc2Cl)cc1OC,1,i,i,9.8*,0.015*,0.036*,0.028,0.017*,0.033*,0.01*
Cc1ccc(C)c(C(=O)NC(C)CCc2ccccc2)c1 (stereo not drawn),-1,i,i,-3.5*,0.0075,0.0044,0.025*,0.0074,u,0.01
C/C(=N\NC(=S)NCc1ccccc1)c1ccccc1F,-6,i,i,3.7,x,x,x,x,x,x
O=C(Nc1ccc2oc(-c3ccccc3)nc2c1)c1ccncc1,-5,i,i,-4.5*,0.0068,0.0051,0.022*,0.0074,u,0.011
CC(=O)c1ccc(NC(=S)NC(=O)c2c(Cl)c(C)nn2C)cc1,8,i,i,15*,0.015*,0.066*,0.037,0.031*,0.037*,0.015*
Cn1c(SCC(=O)N2c3ccccc3Sc3ccccc32)nnc1-c1ccco1,-2,i,i,0.15,x,x,x,x,x,x
CN(C)/C=C/C(=O)c1ccc(F)cc1F,1,i,i,0.9,x,x,x,x,x,x
CCOP(=O)(c1ccc(N(C)C)cc1)C(O)c1ccc(Cl)cc1 (stereo not drawn),1,i,i,-5*,0.0081,0.0055,0.035,0.0041,0.02,0.012
O=C1CSC(=Nc2ccccc2)N1,-4,i,i,5.7*,0.0079,u,0.033,0.008,0.022,u
SMILES,Rad51 HR inh,CHT inh,CHT allo act,Cl transport mod,KCC2 sec1,KCC2 bumet counter,KCC2 secondary2,HEK293 Tl flux,KCC2 ouabain,HEK counter2
CC1c2ccccc2N(NC(=O)Cc2ccccc2)C1C (stereo not drawn),-10,i,i,-0.26,x,x,x,x,x,x
CC(C)(C)c1ccc(C(=O)NC(=S)N2CCCCCC2)cc1,x,i,i,x,x,x,x,x,x,x
O=C(O)COc1ccccc1/C=N/NC(=O)c1cc(-c2ccc(Cl)cc2)nc2ccccc12,-2,i,i,-0.91,x,x,x,x,x,x
O=C(NC(=S)Nc1nc(-c2ccccc2)cs1)c1ccco1,-3,i,i,16*,u,0.045*,0.03,0.02*,0.032*,0.012*
O=C(Cc1cccs1)Nc1ccc(F)cc1,x,i,i,x,x,x,x,x,x,x
Cc1[nH]n(-c2ccccc2)c(=O)c1C(=O)c1ccccc1,5,i,i,4.4*,0.0056,0.0085*,0.034,0.012*,0.022,0.014*
COc1cc(C)c(C)cc1S(=O)(=O)N1CCN(Cc2ccccc2)CC1,3,i,i,x,0.0054,0.005,0.025*,0.0067,u,0.011
